Assay outcomes deposited in PubChem by Columbia University Molecular Screening Center.
INS promoter act – TRM-6 insulin promoter activation; TRM-6 cells (human fetal islet line), insulin promoter eGFP reporter, imaging; plate-scaled: unstimulated 0, stimulated control 100; activation, % at 2 µM; 130,000 tested, 0.81% active; AID 1296;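 active means activation at 2 µM above a set limit, confirmed on inspection of the cell images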;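 further: share of cells whose green reporter signal exceeds an intensity cutoff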
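Test system: TRM-6 insulin promoter–eGFP reporter cells / Quantity: 1,000 cells per well / Reagent: tamoxifen inducer, 0.75 µM, in seeding medium / Compound dosing: 2 µM final, single concentration / Schedule: overnight tamoxifen, then two-day compound incubation at 37 °C / Measured by: automated fluorescence imaging of paraformaldehyde-fixed, Hoechst-counterstained cells, green channel / Read-out: percent activation from GFP-positive cell fraction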
Hits are given with their value; i = inactive; [ ] = dose if it differs, or a comment. Shown is part of a subset that was picked to be rich in hits.

SMILES	INS promoter act
CC(NC(=S)Nc1ccc(Cl)cc1)C(c1ccccc1)N1CCOCC1 (stereo not drawn)	i
O=C1NC(NS(=O)(=O)c2ccc(Cl)cc2)(C(F)(F)F)C(=O)N1Cc1cccnc1 (stereo not drawn)	i
C[C@@H]1CN(Cc2cn(C)nc2-c2cccc(Cl)c2)C[C@H](C)O1	i
COc1ccc(/C=C2\CC/C(=C\c3ccc(OC)c(OC)c3)C2=O)cc1OC	i
COc1ccc(CNC(=O)CN2C(=O)NC3(CCCCCC3)C2=O)cc1OC	244
Clc1ccc(-c2nc(N3CCCCC3)nc3ccccc23)cc1	i
CCn1c(SCC(=O)N2CCCC(C)C2)nnc1-c1ccc(S(=O)(=O)N2CCN(C)CC2)cc1 (stereo not drawn)	81
O=[N+]([O-])c1ccc(CN2CCN(c3ccc4ccccc4n3)CC2)cc1	i
NC1=NC(=O)/C(=C/c2c(OS(=O)(=O)c3ccc(Cl)cc3)ccc3ccccc23)S1	i
O=C(OCc1cnc(Cl)s1)c1cccc(Cl)c1Cl	i
CC(=O)c1ccc(NC(=O)CCCN2C(=O)/C(=C/C(C)=C/c3ccccc3)SC2=S)cc1	i
Cn1c(N2CCN(C(=O)NC34CC5CC(CC(C5)C3)C4)CC2)nc2ccccc21	i
CC(=O)c1cnc(Nc2cccc(C)c2)s1	i
Cc1noc(C)c1S(=O)(=O)N1CCCC(C(=O)NC2CCCCC2)C1 (stereo not drawn)	i
O=C(Cc1ccccc1F)OCC(=O)N1CCN(C(=O)c2ccco2)CC1	i
CS(=O)(=O)N(CC(=O)N1CCCCCC1)Cc1ccc(Cl)cc1	i
O=C1CC(c2ccccc2)CC(=NCCO)/C1=C(\O)CCCN1C(=O)c2ccccc2C1=O (stereo not drawn)	i
CC(=O)c1cnc2c(-c3ccc(Cl)cc3)cnn2c1C	585
Cc1[nH]c2ccccc2c1C(=O)COC(=O)Cn1c(C(F)(F)F)nc2ccccc21	i
COc1ccc2cc3[n+](cc2c1OC)CCc1cc2c(cc1-3)OCO2	i
O=C(NC(=S)NCc1ccccc1)c1cccnc1	i
CC(C)OCCCNC(=O)c1ccccc1Oc1ccccc1	i
Fc1cccc(-n2ncc(-c3nnnn3-c3ccccc3)c2C(F)(F)F)c1	529
COc1ccc(CCC(=O)NCCCNC(=O)CCc2ccc(OC)cc2)cc1	i
CCNC(=O)CC1C(=O)N(c2ccc(F)cc2)C(=O)N1CCc1ccc(OC)cc1 (stereo not drawn)	154.5
SMILES	INS promoter act
c1cc(CNc2ccc3c(c2)OCCO3)ccn1	i
CCOC(=O)CC(C)(C)/C(C)=N/Nc1ccc([N+](=O)[O-])cc1[N+](=O)[O-]	i
CCOCc1nnc(NC(=O)c2ccco2)s1	i
CCOC(=O)Nc1sc(C)c(C)c1C(=O)OCC	i
CC(C)(C)NC(=O)/C(=C/c1ccccc1F)NC(=O)c1ccc([N+](=O)[O-])cc1	i
CSc1ccccc1-n1nnnc1SCc1ccccc1	i
CCc1ccc(NC(=S)NCC2CCCN2CC)cc1 (stereo not drawn)	i
COc1ccccc1NC(=O)C/C(C)=N/NC(=O)COc1c(Br)cc(Br)cc1OC	i
CNc1nc(Oc2ccc(C(=O)OC)cc2)nc(SC)n1	494
CCCCN(C)C1=CC2=CC(=C(C#N)C#N)CCC2CC1 (stereo not drawn)	245[fluoresces]
Cc1c(C(=O)N2CCN(c3ccccc3)CC2)sc2ncnc(N3CCN(c4ccccc4)CC3)c12	i
Cc1ccsc1C=C1C(=O)c2ccccc2C1=O	312
COc1ccc(S(=O)(=O)Nc2ccc(N(C)C(C)=O)cc2)cc1	103
Cc1nnc2c(-c3ccccc3)nc3ccccc3n12	i
CCOC(=O)C1CCN(C(=O)C2CCCCC2)CC1	561.5
COC(=O)c1c(C(=O)OC)c2cc(C(=O)c3ccccc3)ccn2c1Cl	i
CC(C)[C@H](NC(=O)c1ccccc1)C(=O)OCC(=O)N1CC2(C)CC1CC(C)(C)C2 (stereo partly drawn)	i
CCc1ccc(S(=O)(=O)NCc2csc(-c3cccnc3)n2)s1	857
COc1ccc(-n2nc(C#N)c(Cl)cc2=O)cc1	i
CCc1cc(OCCCSc2nc(C)cc(=O)[nH]2)ccc1Cl	i
O=C(N/N=C/c1cccs1)[C@H]1C[C@@H]1c1ccccc1	i
Cc1ccc(-c2noc(CN(C(=O)c3cccs3)C(C)C)n2)cc1	i
S=C(NCc1ccco1)N1CCC(c2nc3ccccc3o2)CC1	i
O=C(CSc1nc2ccccc2c(=O)n1NC(=O)c1ccccc1)c1ccccc1	i
CC(NC(=S)Nc1ccc(S(=O)(=O)N2CCOCC2)cc1)C1CC2CCC1C2 (stereo not drawn)	i
SMILES	INS promoter act
CC1CCCCC1N=C1NC(C)(C)CS1 (stereo not drawn)	i
CC(C)(C(=O)c1ccccc1)/[N+]([O-])=C/c1ccccc1F	i
C=C(C)CNC(=S)NNC(=O)c1ccc(Br)cc1	i
Clc1ccc(CNC23CN4CN(CN(C4)C2)C3)c(Cl)c1	i
CCC(C)NC(=O)c1cc(C)no1 (stereo not drawn)	121
CCSc1nnc(-c2ccc(S(=O)(=O)N3CCCC3)cc2)n1C	i
Cc1ccc(OP(=O)(Nc2c(C)n(C)n(-c3ccccc3)c2=O)Oc2ccc(C)cc2)cc1	i
COc1cccc(C(=O)Nc2cc3c(cc2Cl)OCCCO3)c1	i
CCc1ccc(N2CC(C(=O)OC)CC2=O)cc1 (stereo not drawn)	i
Cc1cccnc1NC(=O)CSc1nnc(Cc2ccccc2)o1	i
Cc1cc(C)c2c(=O)[nH]c(SCC(=O)c3ccc(C(C)C)cc3)nc2n1	i
COc1cc(-c2cc(C(=O)Nc3ccc(S(=O)(=O)NCc4ccco4)cc3)c3ccccc3n2)cc(OC)c1OC	i
COc1ccc(C(=O)c2oc3ccccc3c2N)cc1	i
CC(=O)N1CCN(C(=S)c2ccc(N(C)C)cc2)CC1	i
CCN(C(=O)c1cc(Cl)ccc1OC)c1ccccc1C	542.9
COc1cc(OC)cc(C(=O)NCCNC(=O)c2ccco2)c1	i
O=C(O/N=C/c1cccc([N+](=O)[O-])c1)C1CC1	209
CCOC(=O)C(/C=C(\C#N)C(=O)OCC)=C(/N)N1CCN(c2ccccc2)CC1	i
S=c1[nH]nc(COc2ccc(Cl)cc2)n1C1CCCCC1	437
Cc1cc(C)cc(CC(Cc2nc3ccccc3[nH]2)c2nc3ccccc3[nH]2)c1 (stereo not drawn)	i
Cc1ccc(C)c(N2CCN(C(=O)Cn3c(=O)[nH]c4ccsc4c3=O)CC2)c1	i
O=S(=O)(Nc1cc(C(F)(F)F)ccc1N1CCOCC1)c1ccc2ccccc2c1	385.7
CCCCNC(=O)CN(C1CCCCC1)S(C)(=O)=O	i
O=c1cnnc(N/N=C/C2CC=CCC2)[nH]1 (stereo not drawn)	i
O=S(=O)(NCc1csc(-c2cccnc2)n1)c1cccs1	i
SMILES	INS promoter act
Cc1cccc(NC(=S)NNC(=O)CC(C)O)c1C (stereo not drawn)	i
COc1cccc2cc(C(C)N(CCCN3CCOCC3)C(=S)Nc3ccc(C)cc3)oc12 (stereo not drawn)	i
COc1ccccc1NS(=O)(=O)c1ccc(N/N=C/c2c(C)nn(-c3ccccc3)c2N2CCCC2)c([N+](=O)[O-])c1	i
Cc1ccc(-c2cc(C(F)F)n3ncc(C(=O)Nc4cn(C)nc4C)c3n2)cc1	i
CCN(CC)c1ccc(NC(=O)c2cccc(F)c2)c(C)c1	i
COc1ccc(N(C(=O)c2ccco2)S(=O)(=O)c2ccc(F)cc2)cc1	456
CCN(CC)S(=O)(=O)c1ccc(C(=O)OCCN2C(=O)c3cccc4c(N5CCOCC5)ccc(c34)C2=O)cc1	i
